Test results taken from ChEMBL document CHEMBL5247577, “Improved Selective Class I HDAC and Novel Selective HDAC3 Inhibitors: Beyond Hydroxamic Acids and Benzamides” (ACS Med Chem Lett, 2019).
Activity calls are given as the source filed them. No cut-off for these calls is given here.

Columns and labels:
Histone deacetylase = experiment: Inhibition of HDAC in human HeLa cells using FLUOR DE LYS-SIRT1 as fluorogenic substrate incubated for 4 hrs by spectrophotometer based analysis; format: cell-based
Histone deacetylase 2 = Histone deacetylase 2 (Homo sapiens, UniProt Q92769); experiment: Inhibition of human HDAC2
Sequence of Histone deacetylase 2 (Q92769 whole entry): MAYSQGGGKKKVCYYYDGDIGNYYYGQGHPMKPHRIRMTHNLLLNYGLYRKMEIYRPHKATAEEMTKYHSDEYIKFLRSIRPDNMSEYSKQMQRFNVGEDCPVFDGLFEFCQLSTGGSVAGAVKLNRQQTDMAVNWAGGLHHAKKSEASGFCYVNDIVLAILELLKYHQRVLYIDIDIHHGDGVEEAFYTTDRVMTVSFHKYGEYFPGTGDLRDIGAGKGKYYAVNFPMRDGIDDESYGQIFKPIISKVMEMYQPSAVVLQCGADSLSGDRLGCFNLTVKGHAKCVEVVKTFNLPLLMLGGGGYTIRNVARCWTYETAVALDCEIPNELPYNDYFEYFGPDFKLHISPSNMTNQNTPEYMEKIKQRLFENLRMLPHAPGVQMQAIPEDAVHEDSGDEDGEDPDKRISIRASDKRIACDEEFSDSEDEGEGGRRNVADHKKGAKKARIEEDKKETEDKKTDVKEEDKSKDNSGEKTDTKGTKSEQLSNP

[1] = biological target: Histone deacetylase 5 (Homo sapiens) (UniProt Q9UQL6); experiment: Inhibition of human HDAC5 at 5 uM
[2] = biological target: Histone deacetylase 4 (Homo sapiens) (UniProt P56524); experiment: Inhibition of human HDAC4 at 5 uM
[3] = biological target: T1, Histone deacetylase 7 (Homo sapiens) (UniProt Q8WUI4); experiment: Inhibition of human HDAC7 at 5 uM
T1 sequence (whole entry): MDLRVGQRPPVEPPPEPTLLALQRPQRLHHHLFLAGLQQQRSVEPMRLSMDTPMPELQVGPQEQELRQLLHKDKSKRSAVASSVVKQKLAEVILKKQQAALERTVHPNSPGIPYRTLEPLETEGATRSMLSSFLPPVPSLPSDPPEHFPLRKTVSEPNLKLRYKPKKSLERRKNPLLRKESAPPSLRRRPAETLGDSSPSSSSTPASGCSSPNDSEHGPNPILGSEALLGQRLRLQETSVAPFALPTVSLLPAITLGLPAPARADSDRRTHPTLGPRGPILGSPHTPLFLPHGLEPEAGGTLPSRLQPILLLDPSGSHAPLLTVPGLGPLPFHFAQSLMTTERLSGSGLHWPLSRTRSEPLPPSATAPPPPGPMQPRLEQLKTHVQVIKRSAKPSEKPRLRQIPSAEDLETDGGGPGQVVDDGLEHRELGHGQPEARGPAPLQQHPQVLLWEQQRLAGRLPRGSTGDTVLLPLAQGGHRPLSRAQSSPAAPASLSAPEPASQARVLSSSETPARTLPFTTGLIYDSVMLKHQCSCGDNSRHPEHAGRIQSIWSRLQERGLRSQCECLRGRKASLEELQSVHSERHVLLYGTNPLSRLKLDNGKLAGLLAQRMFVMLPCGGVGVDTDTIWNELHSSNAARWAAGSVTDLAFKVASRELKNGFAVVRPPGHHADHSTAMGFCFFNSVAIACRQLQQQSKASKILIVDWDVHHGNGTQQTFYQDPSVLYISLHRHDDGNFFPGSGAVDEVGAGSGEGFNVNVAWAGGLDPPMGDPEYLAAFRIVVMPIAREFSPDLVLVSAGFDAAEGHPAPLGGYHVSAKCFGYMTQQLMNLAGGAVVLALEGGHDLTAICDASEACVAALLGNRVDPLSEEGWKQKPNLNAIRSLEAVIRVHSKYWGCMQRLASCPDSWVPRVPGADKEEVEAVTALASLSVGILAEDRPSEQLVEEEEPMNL

Cytochrome P450 2D6 = Cytochrome P450 2D6 (Homo sapiens, UniProt P10635); experiment: Inhibition of CYP2D6 (unknown origin); format: ADME
Sequence of Cytochrome P450 2D6 (P10635 whole entry): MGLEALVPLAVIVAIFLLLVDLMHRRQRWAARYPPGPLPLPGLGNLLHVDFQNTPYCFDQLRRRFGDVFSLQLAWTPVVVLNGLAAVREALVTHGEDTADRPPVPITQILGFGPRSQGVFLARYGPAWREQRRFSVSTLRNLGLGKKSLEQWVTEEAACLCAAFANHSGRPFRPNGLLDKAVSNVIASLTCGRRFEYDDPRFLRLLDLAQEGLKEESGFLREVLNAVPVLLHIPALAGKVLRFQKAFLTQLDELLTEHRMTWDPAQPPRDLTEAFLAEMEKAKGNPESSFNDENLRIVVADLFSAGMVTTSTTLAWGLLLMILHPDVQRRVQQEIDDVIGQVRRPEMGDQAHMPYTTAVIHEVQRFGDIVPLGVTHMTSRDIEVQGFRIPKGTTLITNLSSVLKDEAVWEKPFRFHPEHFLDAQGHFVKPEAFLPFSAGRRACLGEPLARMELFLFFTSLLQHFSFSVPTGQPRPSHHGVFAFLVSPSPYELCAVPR

Cytochrome P450 2C9 = Cytochrome P450 2C9 (Homo sapiens, UniProt P11712); experiment: Inhibition of CYP2C9 (unknown origin); format: ADME
Sequence of Cytochrome P450 2C9 (P11712 whole entry): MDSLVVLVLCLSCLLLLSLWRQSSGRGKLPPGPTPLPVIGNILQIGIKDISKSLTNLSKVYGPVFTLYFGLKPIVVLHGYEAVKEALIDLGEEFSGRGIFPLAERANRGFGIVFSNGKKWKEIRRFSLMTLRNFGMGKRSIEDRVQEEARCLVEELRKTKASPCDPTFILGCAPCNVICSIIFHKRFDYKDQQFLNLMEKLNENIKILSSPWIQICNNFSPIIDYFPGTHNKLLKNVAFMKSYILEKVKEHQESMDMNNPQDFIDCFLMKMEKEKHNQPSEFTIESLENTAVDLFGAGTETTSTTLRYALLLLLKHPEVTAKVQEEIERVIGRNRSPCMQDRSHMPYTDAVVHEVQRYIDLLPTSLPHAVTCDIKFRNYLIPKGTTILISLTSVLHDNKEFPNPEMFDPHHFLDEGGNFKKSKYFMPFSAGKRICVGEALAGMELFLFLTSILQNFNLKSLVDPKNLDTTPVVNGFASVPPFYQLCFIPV

[4] = Genotoxicity in Salmonella typhimurium by Ames test; format: toxicity; details: salmonella enterica subsp. enterica serovar typhimurium
Procedure, shortened: (§1)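 Bacterial reverse mutation assay in two strains, Salmonella typhimurium and Escherichia coli, scoring reverse mutations.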

[5] = Genotoxicity in Escherichia coli by Ames test; format: toxicity; procedure, shortened: as §1
[6] = Permeability of the compound in porcine brain endothelial cells by BBB assay; format: ADME, cell-based, Sus scrofa, Endothelial cell; details: pig; read-out: permeability
[7] = biological target: T2, Voltage-gated inwardly rectifying potassium channel KCNH2 (Homo sapiens, UniProt Q12809); experiment: Inhibition of hERG potassium channel incubated for 4 hrs by fluorescence polarization assay; format: toxicity
T2 sequence (Q12809 whole entry): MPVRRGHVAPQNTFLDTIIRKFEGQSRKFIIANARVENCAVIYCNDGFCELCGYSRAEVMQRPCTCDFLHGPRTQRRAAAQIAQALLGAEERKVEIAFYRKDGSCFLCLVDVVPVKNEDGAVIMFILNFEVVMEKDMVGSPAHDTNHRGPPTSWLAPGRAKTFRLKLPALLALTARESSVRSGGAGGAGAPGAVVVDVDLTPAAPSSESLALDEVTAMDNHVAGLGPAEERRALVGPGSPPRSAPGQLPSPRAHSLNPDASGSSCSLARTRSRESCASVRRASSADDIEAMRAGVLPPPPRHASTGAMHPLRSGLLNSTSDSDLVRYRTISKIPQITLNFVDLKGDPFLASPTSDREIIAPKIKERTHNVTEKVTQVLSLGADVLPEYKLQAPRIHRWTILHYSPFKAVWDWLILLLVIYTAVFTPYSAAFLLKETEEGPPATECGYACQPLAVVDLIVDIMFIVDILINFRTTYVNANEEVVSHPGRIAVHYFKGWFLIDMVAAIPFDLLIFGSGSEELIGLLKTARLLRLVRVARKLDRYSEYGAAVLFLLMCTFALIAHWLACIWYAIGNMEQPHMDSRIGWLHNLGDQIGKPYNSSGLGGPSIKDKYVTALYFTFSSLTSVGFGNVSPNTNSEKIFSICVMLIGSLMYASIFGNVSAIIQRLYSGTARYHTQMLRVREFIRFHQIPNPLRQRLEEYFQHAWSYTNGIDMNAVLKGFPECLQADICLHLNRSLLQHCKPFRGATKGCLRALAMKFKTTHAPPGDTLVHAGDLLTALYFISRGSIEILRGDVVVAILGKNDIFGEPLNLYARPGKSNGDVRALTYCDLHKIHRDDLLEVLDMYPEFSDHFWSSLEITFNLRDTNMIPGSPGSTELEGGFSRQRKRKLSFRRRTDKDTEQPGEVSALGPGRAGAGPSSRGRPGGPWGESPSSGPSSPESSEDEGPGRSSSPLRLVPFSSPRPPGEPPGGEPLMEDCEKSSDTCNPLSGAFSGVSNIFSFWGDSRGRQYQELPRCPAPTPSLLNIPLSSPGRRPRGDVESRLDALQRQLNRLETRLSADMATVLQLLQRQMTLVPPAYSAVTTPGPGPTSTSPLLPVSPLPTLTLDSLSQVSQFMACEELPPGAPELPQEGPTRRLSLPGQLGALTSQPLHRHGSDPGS

[8] = biological target: T2, Voltage-gated inwardly rectifying potassium channel KCNH2; experiment: Inhibition of hERG by patch clamp assay; format: toxicity
[9] = biological target: Sodium channel protein type 5 subunit alpha (Homo sapiens, UniProt Q14524); experiment: Inhibition of Nav1.5 (unknown origin)
Sequence of Sodium channel protein type 5 subunit alpha (Q14524 whole entry): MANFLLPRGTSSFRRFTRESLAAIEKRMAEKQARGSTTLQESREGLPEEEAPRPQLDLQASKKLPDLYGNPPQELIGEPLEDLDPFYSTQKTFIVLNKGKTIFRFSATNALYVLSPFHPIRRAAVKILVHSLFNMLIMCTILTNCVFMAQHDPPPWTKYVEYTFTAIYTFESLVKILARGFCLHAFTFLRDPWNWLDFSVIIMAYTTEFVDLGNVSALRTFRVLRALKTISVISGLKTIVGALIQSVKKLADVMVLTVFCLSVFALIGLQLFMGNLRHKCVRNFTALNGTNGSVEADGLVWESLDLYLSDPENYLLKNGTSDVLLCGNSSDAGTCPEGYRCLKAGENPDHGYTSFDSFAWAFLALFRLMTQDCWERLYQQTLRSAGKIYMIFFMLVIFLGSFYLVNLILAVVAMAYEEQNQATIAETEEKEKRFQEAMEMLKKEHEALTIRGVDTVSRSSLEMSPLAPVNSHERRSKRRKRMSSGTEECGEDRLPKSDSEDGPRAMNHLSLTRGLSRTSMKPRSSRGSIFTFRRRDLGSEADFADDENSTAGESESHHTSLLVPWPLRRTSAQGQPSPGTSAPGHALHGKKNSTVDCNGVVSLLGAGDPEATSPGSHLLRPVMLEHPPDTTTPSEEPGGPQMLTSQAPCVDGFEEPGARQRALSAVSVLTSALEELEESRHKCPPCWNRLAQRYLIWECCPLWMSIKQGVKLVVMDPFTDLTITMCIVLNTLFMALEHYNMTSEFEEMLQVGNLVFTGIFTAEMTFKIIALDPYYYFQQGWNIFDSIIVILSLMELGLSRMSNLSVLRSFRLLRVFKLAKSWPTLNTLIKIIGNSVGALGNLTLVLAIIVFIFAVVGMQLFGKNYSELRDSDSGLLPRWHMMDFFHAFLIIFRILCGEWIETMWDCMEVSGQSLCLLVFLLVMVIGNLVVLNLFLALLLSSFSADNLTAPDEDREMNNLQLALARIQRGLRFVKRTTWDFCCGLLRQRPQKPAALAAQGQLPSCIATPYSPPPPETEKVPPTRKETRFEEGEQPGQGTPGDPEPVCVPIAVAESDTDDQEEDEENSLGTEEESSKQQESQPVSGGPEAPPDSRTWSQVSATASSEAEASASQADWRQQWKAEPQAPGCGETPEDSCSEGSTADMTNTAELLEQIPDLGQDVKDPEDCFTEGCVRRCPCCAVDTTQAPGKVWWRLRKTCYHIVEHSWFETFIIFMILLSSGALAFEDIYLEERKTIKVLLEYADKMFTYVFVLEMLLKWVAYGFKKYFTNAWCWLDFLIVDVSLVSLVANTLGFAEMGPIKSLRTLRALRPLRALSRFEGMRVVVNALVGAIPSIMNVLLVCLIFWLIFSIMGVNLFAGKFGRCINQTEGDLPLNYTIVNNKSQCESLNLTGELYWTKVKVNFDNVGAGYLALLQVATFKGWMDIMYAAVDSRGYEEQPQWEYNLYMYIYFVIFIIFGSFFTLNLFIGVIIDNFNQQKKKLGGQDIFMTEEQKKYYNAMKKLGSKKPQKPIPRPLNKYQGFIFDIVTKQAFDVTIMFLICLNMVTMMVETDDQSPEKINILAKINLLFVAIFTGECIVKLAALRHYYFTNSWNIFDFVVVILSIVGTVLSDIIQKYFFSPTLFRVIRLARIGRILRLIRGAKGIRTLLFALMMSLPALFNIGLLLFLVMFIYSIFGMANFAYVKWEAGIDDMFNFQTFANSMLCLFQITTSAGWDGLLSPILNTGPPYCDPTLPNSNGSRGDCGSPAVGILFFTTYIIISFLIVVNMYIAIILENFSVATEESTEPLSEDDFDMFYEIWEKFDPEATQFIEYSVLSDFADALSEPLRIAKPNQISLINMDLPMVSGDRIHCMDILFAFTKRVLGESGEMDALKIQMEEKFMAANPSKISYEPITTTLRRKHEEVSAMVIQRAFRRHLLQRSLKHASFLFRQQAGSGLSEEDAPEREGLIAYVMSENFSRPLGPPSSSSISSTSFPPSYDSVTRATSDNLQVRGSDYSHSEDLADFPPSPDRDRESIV

[10] = Oral bioavailability in NMRI mouse at 20 mg/kg by LC/MS/MS analysis; format: ADME, organism-based; details: in vivo
Procedure, shortened: (§2)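 Compound dosed as the tartrate salt. Oral doses were 20 mg/kg in mouse, 10 mg/kg in rat and 5 mg/kg in minipig.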

[11] = Oral bioavailability in Gottigen pig by LC/MS/MS analysis; format: ADME, organism-based, Sus scrofa; details: in vivo; procedure, shortened: as §2
[12] = Volume of distribution at steady state in NMRI mouse at 20 mg/kg, po or 2 mg/kg, iv by LC/MS/MS analysis; format: ADME, organism-based; details: in vivo; procedure, shortened: as §2
[13] = Volume of distribution at steady state in Wistar rat at 10 mg/kg, po or 2 mg/kg,iv by LC/MS/MS analysis; format: ADME, organism-based; details: in vivo; procedure, shortened: as §2
[14] = Half life in NMRI mouse plasma at 20 mg/kg, po or 2 mg/kg, iv by LC/MS/MS analysis; format: ADME, organism-based; procedure, shortened: as §2
[15] = Half life in Gottigen pig plasma by LC/MS/MS analysis; format: ADME, Sus scrofa; procedure, shortened: as §2
[16] = AUC in Gottigen pig plasma 5 to 20 mg/kg, po by LC/MS/MS analysis; format: ADME, organism-based, Sus scrofa; design: route po; details: dose 5-20 mg/kg
Procedure, shortened: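 Compound given orally as its tartrate salt at 20 mg/kg in mouse, 10 mg/kg in rat and 5 mg/kg in minipig.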

EC50 (Histone deacetylase): 0.05 µM | IC50 (Histone deacetylase 2): 0.0028 µM | inhibition [1]: inactive | inhibition [2]: inactive | inhibition [3]: inactive | IC50 (Cytochrome P450 2D6): > 20 µM | IC50 (Cytochrome P450 2C9): > 20 µM | Papp [6]: 10.5 ×10⁻⁶ cm/s | F [10]: 62% | bioavailability [11]: 30% | Vdss [12]: 3.2 L/kg | Vdss [13]: 5.3 L/kg | half-life [14]: 3.3 h | half-life [15]: 3.7 h | AUC [16]: 2.6 µM·h
Compound: CCC(=O)CCCCC[C@H](NC(=O)C1CN(C)C1)c1ncc(-c2cc3ccccc3nc2OC)o1
Activity [4]: Non-Toxic | Activity [5]: Non-Toxic | IC50 [7]: 3.6 µM | IC50 [8]: 10 µM | IC50 [9]: > 16 µM
